Measurements from different studies.
Target: Dual specificity tyrosine-phosphorylation-regulated kinase 1A (DYRK1A, Homo sapiens, UniProt Q13627)

SMILES	test	setting	measurement	result
O=C(Nc1cccnn1)N1CC(C/C=C/c2cncc(Oc3ccc(C(F)(F)F)cn3)n2)C1	cell-free assay, competition with immobilised ligand	1 µM	remaining binding	75%
O=C(O)c1ccc2c(c1)nc(NCCc1cccc(Cl)c1)c1ncncc12	enzyme activity, inhibitor, radiometric	1 µM	remaining activity	44%
Cn1c2c(Cl)c(Cl)ccc2c2cn[nH]c(=O)c21	thermal stability, DSF	10 µM	ΔTm	1.3 °C
CCCS(=O)(=O)Nc1ccc(F)c(C(=O)c2c[nH]c3ncc(-c4ccc(Cl)cc4)cc23)c1F	enzyme activity, inhibitor	1 µM	inhibition	< 10%
CO[C@@H](C)c1c(Nc2ccc([C@@H](N(C)C(=O)C3CCS(=O)(=O)CC3)C(F)(F)F)cc2)cnc2cc(Cl)nn12	cell-free assay, competition with immobilised ligand	1 µM	remaining binding	92%
COc1cc2ncnc(Nc3ccc(Oc4ccccc4)cc3C)c2cc1OC	enzyme activity, inhibitor	1 µM	inhibition	-1%
COCCOc1nc(-c2ccc(Cl)nc2)nc2c1CN(C(=O)c1ncn3ccccc13)CC2	cell-free assay, competition with immobilised ligand	0.1 µM	remaining binding	78%
CN(C)C1CCN(CC#Cc2nn(C3CCCC3)c3nc(NCc4ccccc4)ncc23)C1 (stereo not drawn)	enzyme activity, inhibitor, FRET	10 µM	inhibition	2%
O=S(=O)(NC1CCC(c2cc(F)ccc2F)(S(=O)(=O)c2ccc(Cl)cc2)CC1)C(F)(F)F (stereo not drawn)	cell-free assay, competition with immobilised ligand	1 µM	remaining binding	78%
CC1(C)NC(=O)c2[nH]c3c(Cl)c(Cl)ccc3c2C1C#N (stereo not drawn)	thermal stability, DSF	10 µM	ΔTm	2.6 °C
O=C(O)c1ccc2c(c1)nc(NCCc1cccc(F)c1)c1ncncc12	enzyme activity, inhibitor, radiometric	1 µM	remaining activity	18%
N#CCCc1ccc2c(c1)-c1[nH]c3ccc([N+](=O)[O-])cc3c1CC(=O)N2	cell-free assay	0.5 µM	remaining signal	85.9%
CNCc1ccccc1-c1csc([C@H](C)Nc2nc(C)nc3cc(OC)c(OC)cc23)c1	cell-free assay, competition with immobilised ligand	1 µM	remaining binding	80%
O=C(O)c1ccc2c(c1)nc(NCCc1cccc(Cl)c1)c1ccncc12	enzyme activity, inhibitor, radiometric	1 µM	remaining activity	17%
O=C1NC(=O)c2cc(Nc3ccc(F)cc3)c(Nc3ccc(F)cc3)cc21	cell-free assay	0.5 µM	remaining signal	95.6%
N#Cc1cccc(Nc2nc3cc(C(=O)O)ccc3c3cncnc23)c1	enzyme activity, inhibitor, radiometric	1 µM	remaining activity	3%
CCN(CC)CCNC(=O)c1c(C)[nH]c(/C=C2\C(=O)Nc3ccc(F)cc32)c1C	cell-free assay	0.5 µM	remaining signal	56.9%
CCC1(CC)NC(=O)c2c(c3ccc(Cl)c(Cl)c3n2C)C1C#N (stereo not drawn)	thermal stability, DSF	10 µM	ΔTm	0.7 °C
O=C(O)c1ccc2c(c1)nc(Nc1ccc(F)c(Cl)c1)c1ncncc12	enzyme activity, inhibitor, radiometric	1 µM	remaining activity	1%
O=C1NC(c2ccccn2)Sc2ccccc21 (stereo not drawn)	cell-free assay, competition with immobilised ligand	1 µM	remaining binding	100%
Cn1cnc(Br)c1C1=CN(c2ncnc3[nH]cnc23)CCS1	enzyme activity, inhibitor, radiometric	2 µM	inhibition	99.2%
O=C(O)c1ccc2c(c1)nc(Nc1ccc(Cl)cc1)c1ccncc12	enzyme activity, inhibitor, radiometric	1 µM	remaining activity	2%
CS(=O)(=O)CCNCc1ccc(-c2ccc3ncnc(Nc4ccc(OCc5cccc(F)c5)c(Cl)c4)c3c2)o1	cell-free assay	0.5 µM	remaining signal	101%
COc1cccc(CCNc2nc3cc(C(=O)O)ccc3c3cncnc23)c1	enzyme activity, inhibitor, radiometric	1 µM	remaining activity	40%
COc1ccc2c(O[C@@H]3C[C@H]4C(=O)N[C@]5(C(=O)O)CC5/C=C\CCCCC[C@H](NC(=O)OC5CCCC5)C(=O)N4C3)cc(-c3csc(NC(=O)C(C)C)n3)nc2c1C (stereo partly drawn)	cell-free assay, competition with immobilised ligand	1 µM	remaining binding	79%
Cc1ccc(C(=O)Nc2ccc(CN3CCN(C)CC3)c(C(F)(F)F)c2)cc1C#Cc1cnc2cccnn12	cell-free assay	23.5 nM	remaining signal	81%
Cn1c2c(Cl)c(Cl)ccc2c2cc[nH]c(=O)c21	thermal stability, DSF	10 µM	ΔTm	2.6 °C
Cc1ccc(NC(=O)c2ccc(C)c(C(F)(F)F)c2)cc1C#Cc1nn(C2CCC(O)CC2)c2ncnc(N)c12 (stereo not drawn)	cell-free assay	10 µM	remaining signal	95%
CNc1cccc2cc(C(=O)Nc3ccc(C(=O)O)cc3)c(=O)[nH]c12	enzyme activity, inhibitor	10 µM	inhibition	28%
O=C(N1CCS(=O)(=O)CC1)N1C[C@H](c2ccc(OC(F)(F)F)cc2)C[C@H](c2nc(C3CC3)no2)C1	cell-free assay, competition with immobilised ligand	1 µM	remaining binding	100%
